From ChEMBL document CHEMBL5058577, “EUbOPEN Chemogenomics Library 2 (Multiplex)” (2022)

System: U2OS
Assay: Multiplex assay against U2OS
Type: toxicity, cell-based
Settings: human
Procedure, shortened: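 Cells were classed with CellPathfinder machine-learning gating, first as Hoechst high-intensity objects or normal cells, then (normal cells) as healthy, pyknosed or fragmented nuclei, and finally (pyknosed cells) as mitotic or apoptotic. Staining of live cells at seeding used Hoechst33342, BioTracker Green Microtubule Cytoskeleton Dye, MitoTracker Red and Annexin V Alexa Fluor 680, with imaging on a CQ1 microscope at 37°C and 5% CO2 after compound addition. Tubulin, mitochondrial-mass and membrane-permeability phenotypes are per cents of healthy-nucleus cells.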

[1] = 12 h, 1 µM, compound concentration 1 uM, replicate 1
[2] = 12 h, 1 µM, compound concentration 1 uM, replicate 2
[3] = 12 h, 10 µM, compound concentration 10 uM, replicate 1
[4] = 12 h, 10 µM, compound concentration 10 uM, replicate 2
[5] = 24 h, 1 µM, compound concentration 1 uM, replicate 1
[6] = 24 h, 1 µM, compound concentration 1 uM, replicate 2
[7] = 24 h, 10 µM, compound concentration 10 uM, replicate 1
[8] = 24 h, 10 µM, compound concentration 10 uM, replicate 2
[9] = 48 h, 1 µM, compound concentration 1 uM, replicate 1
[10] = 48 h, 1 µM, compound concentration 1 uM, replicate 2
[11] = 48 h, 10 µM, compound concentration 10 uM, replicate 1
[12] = 48 h, 10 µM, compound concentration 10 uM, replicate 2

For `Cc1ccc(-c2ccc(F)cc2COc2ccc(CCC(=O)O)cc2)cc1`, which “Population Apoptotic (%)” value [1] is on record?
Its value is 75%.

What about the “Population Fragmented Nuclei (%)” value [1] of the same compound?
Its value is 22%.

What about the “Population Healthy Nuclei (%)” value [1] of the same compound?
Its value is 71%.

And the “Population Mitotic Cells (%)” value [1]?
Its value is 25%.

What about the “Population Normal (%)” value [1] of the same compound?
The value was 97%.

What about the “Population Pyknosed Nuclei (%)” value [1] of the same compound?
The value was 5%.

And the “Total Cell Count” value [1]?
The value was 277.

What about the “Population Apoptotic (%)” value [2] of the same compound?
The value was 100%.

And the “Population Fragmented Nuclei (%)” value [2]?
The value was 17%.

And the “Population Healthy Nuclei (%)” value [2]?
The value was 74%.

And the “Population Mitotic Cells (%)” value [2]?
Its value is 0%.

And the “Population Pyknosed Nuclei (%)” value [2]?
Its value is 8%.

And the “Total Cell Count” value [2]?
The value was 135.

What about the “Population Apoptotic (%)” value [3] of the same compound?
Its value is 75%.

What about the “Population Fragmented Nuclei (%)” value [3] of the same compound?
The value was 31%.

And the “Population Healthy Nuclei (%)” value [3]?
The value was 61%.

What about the “Population Mitotic Cells (%)” value [3] of the same compound?
The value was 25%.

What about the “Population Normal (%)” value [3] of the same compound?
Its value is 98%.

What about the “Population Pyknosed Nuclei (%)” value [3] of the same compound?
The value was 6%.

And the “Total Cell Count” value [3]?
Its value is 238.

What about the “Population Apoptotic (%)” value [4] of the same compound?
Its value is 83%.

What about the “Population Fragmented Nuclei (%)” value [4] of the same compound?
The value was 14%.

What about the “Population Healthy Nuclei (%)” value [4] of the same compound?
The value was 75%.

And the “Population Mitotic Cells (%)” value [4]?
Its value is 16%.

What about the “Population Normal (%)” value [4] of the same compound?
Its value is 97%.

And the “Population Pyknosed Nuclei (%)” value [4]?
The value was 10%.

And the “Total Cell Count” value [4]?
Its value is 123.

And the “Population Apoptotic (%)” value [5]?
Its value is 90%.

And the “Population Fragmented Nuclei (%)” value [5]?
Its value is 21%.

And the “Population Healthy Nuclei (%)” value [5]?
The value was 69%.

And the “Population Mitotic Cells (%)” value [5]?
Its value is 10%.

What about the “Population Normal (%)” value [5] of the same compound?
The value was 97%.

And the “Population Pyknosed Nuclei (%)” value [5]?
Its value is 9%.

And the “Total Cell Count” value [5]?
The value was 340.

And the “Population Apoptotic (%)” value [6]?
Its value is 100%.

And the “Population Fragmented Nuclei (%)” value [6]?
Its value is 20%.

And the “Population Healthy Nuclei (%)” value [6]?
The value was 70%.

And the “Population Mitotic Cells (%)” value [6]?
Its value is 0%.

And the “Population Normal (%)” value [6]?
The value was 98%.

And the “Population Pyknosed Nuclei (%)” value [6]?
The value was 8%.

What about the “Total Cell Count” value [6] of the same compound?
Its value is 175.

And the “Population Apoptotic (%)” value [7]?
Its value is 94%.

And the “Population Fragmented Nuclei (%)” value [7]?
The value was 26%.

What about the “Population Healthy Nuclei (%)” value [7] of the same compound?
Its value is 67%.

And the “Population Mitotic Cells (%)” value [7]?
The value was 5%.

What about the “Population Normal (%)” value [7] of the same compound?
Its value is 98%.

What about the “Population Pyknosed Nuclei (%)” value [7] of the same compound?
Its value is 5%.

What about the “Total Cell Count” value [7] of the same compound?
Its value is 295.

And the “Population Apoptotic (%)” value [8]?
Its value is 93%.

What about the “Population Fragmented Nuclei (%)” value [8] of the same compound?
Its value is 22%.

And the “Population Mitotic Cells (%)” value [8]?
The value was 6%.

And the “Population Normal (%)” value [8]?
The value was 97%.

And the “Population Pyknosed Nuclei (%)” value [8]?
The value was 9%.

And the “Total Cell Count” value [8]?
Its value is 160.

And the “Population Apoptotic (%)” value [9]?
Its value is 89%.

What about the “Population Fragmented Nuclei (%)” value [9] of the same compound?
The value was 17%.

What about the “Population Healthy Nuclei (%)” value [9] of the same compound?
The value was 74%.

And the “Population Mitotic Cells (%)” value [9]?
Its value is 10%.

And the “Population Normal (%)” value [9]?
Its value is 97%.

What about the “Population Pyknosed Nuclei (%)” value [9] of the same compound?
Its value is 8%.

What about the “Total Cell Count” value [9] of the same compound?
The value was 487.

And the “Population Apoptotic (%)” value [10]?
Its value is 95%.

What about the “Population Fragmented Nuclei (%)” value [10] of the same compound?
The value was 15%.

And the “Population Healthy Nuclei (%)” value [10]?
Its value is 75%.

What about the “Population Mitotic Cells (%)” value [10] of the same compound?
Its value is 5%.

And the “Total Cell Count” value [10]?
The value was 242.

And the “Population Apoptotic (%)” value [11]?
Its value is 87%.

And the “Population Fragmented Nuclei (%)” value [11]?
Its value is 21%.

What about the “Population Healthy Nuclei (%)” value [11] of the same compound?
Its value is 70%.

What about the “Population Mitotic Cells (%)” value [11] of the same compound?
The value was 12%.

And the “Population Normal (%)” value [11]?
Its value is 97%.

What about the “Population Pyknosed Nuclei (%)” value [11] of the same compound?
Its value is 7%.

And the “Total Cell Count” value [11]?
Its value is 421.

What about the “Population Apoptotic (%)” value [12] of the same compound?
The value was 88%.

And the “Population Fragmented Nuclei (%)” value [12]?
The value was 16%.

And the “Population Healthy Nuclei (%)” value [12]?
The value was 72%.

What about the “Population Mitotic Cells (%)” value [12] of the same compound?
Its value is 11%.

What about the “Population Normal (%)” value [12] of the same compound?
Its value is 98%.

What about the “Total Cell Count” value [12] of the same compound?
The value was 236.
